In ChEMBL document CHEMBL1649112, “Effects of exposure of Clostridium difficile PCR ribotypes 027 and 001 to fluoroquinolones in a human gut model” (Antimicrob Agents Chemother, 2009):
Calls of active or inactive are those of the source. The rule behind the calls is not given here.

What was measured:
[1] = tested on: Bifidobacterium; test: Antimicrobial activity against Bifidobacterium in three-stage chemostat gut model assessed as log reduction in bacterial count at 139 mg/liter administered every 12 hrs for 7 days; assay type: functional
How it was run: (§1)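 Three-stage anaerobic chemostat (37°C, N2-sparged; vessels at pH 5.5, 6.2 and 6.8; 66.7 h total retention) primed with 10% (wt/vol) pooled C. difficile-negative feces from healthy elderly donors. Instillation began on day 21. Vessel 2 and 3 samples were diluted 10-fold serially to 10–7 in prereduced peptone water and plated on selective agars in triplicate; counts are log10 CFU/ml.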

[2] = Drug level in human feces; assay type: ADME, tissue-based
[3] = tested on: Clostridioides difficile; test: Antimicrobial activity against Clostridium difficile PCR ribotype 027 expressing gyrB Glu466Lys mutant grown on fluoroquinolone-containing medium after 48 hrs; assay type: functional; details: PCR ribotype 027, 48 h
[4] = tested on: Clostridium; test: Antimicrobial activity against Clostridium in three-stage chemostat gut model assessed as log reduction in bacterial count at 63 mg/liter administered daily for 7 days; assay type: functional; how it was run: as §1
[5] = tested on: Clostridioides difficile; test: Antimicrobial activity against Clostridium difficile PCR ribotype 001 expressing gyrB Glu466Lys mutant grown on fluoroquinolone-containing medium after 48 hrs; assay type: functional; details: PCR ribotype 001, 48 h
[6] = tested on: Bacteroides sp.; test: Antimicrobial activity against Bacteroides sp. in three-stage chemostat gut model assessed as log reduction in bacterial count at 63 mg/liter administered daily for 7 days; assay type: functional; how it was run: as §1
[7] = tested on: Enterococcus; test: Antimicrobial activity against Enterococcus in three-stage chemostat gut model assessed as log reduction in bacterial count at 63 mg/liter administered daily for 7 days; assay type: functional, organism-based; how it was run: as §1
[8] = tested on: Lactobacillus; test: Antimicrobial activity against Lactobacillus in three-stage chemostat gut model assessed as log reduction in bacterial count at 63 mg/liter administered daily for 7 days; assay type: functional; how it was run: as §1
[9] = tested on: Clostridioides difficile; test: Induction of cytotoxin production in Clostridium difficile PCR ribotype 001 in three-stage chemostat gut model at 63 mg/liter administered daily for 7 days measured after 3 days; assay type: functional, organism-based
How it was run: (§2)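 Gut model as above; on day 21 drug instillation began and a second C. difficile spore inoculum was added to vessel 1. Sample supernatants (16,000 x g) were diluted serially to 10–7 in PBS pH 7.4 and applied to Vero monolayers at 37°C in 5% CO2. Cell rounding was read at 24 and 48 h, and titers are given in relative units.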

[10] = tested on: Clostridioides difficile; test: Induction of cytotoxin production in Clostridium difficile PCR ribotype 027 in three-stage chemostat gut model at 63 mg/liter administered daily for 7 days measured after 2 days; assay type: functional, organism-based; how it was run: as §2
[11] = tested on: Bifidobacterium; test: Antimicrobial activity against Bifidobacterium in three-stage chemostat gut model assessed as log reduction in bacterial count at 43 mg/liter administered daily for 7 days; assay type: functional; how it was run: as §1
[12] = tested on: Lactobacillus; test: Antimicrobial activity against Lactobacillus in three-stage chemostat gut model assessed as log reduction in bacterial count at 43 mg/liter administered daily for 7 days; assay type: functional; how it was run: as §1

O=C(O)c1cn(C2CC2)c2cc(N3CCNCC3)c(F)cc2c1=O [CIPROFLOXACIN]
Activity [1]: Active | Drug uptake [2]: 139 mg/kg

C[C@H]1COc2c(N3CCN(C)CC3)c(F)cc3c(=O)c(C(=O)O)cn1c23.C[C@H]1COc2c(N3CCN(C)CC3)c(F)cc3c(=O)c(C(=O)O)cn1c23.O [LEVOFLOXACIN]
MIC [3]: 256 µg/mL | Drug uptake [2]: 94 mg/kg | Activity [4]: inactive | MIC [5]: 256 µg/mL | FC [6]: 1 | Activity [7]: inactive | Activity [8]: inactive | Activity [9]: Active | Activity [10]: Active

COc1c(N2C[C@@H]3CCCN[C@@H]3C2)c(F)cc2c(=O)c(C(=O)O)cn(C3CC3)c12 [MOXIFLOXACIN]
Activity [11]: inactive | Drug uptake [2]: 66 mg/kg | Activity [12]: inactive
